From PubChem
This is a sample that favours compounds with a hit; in the whole collection about 2.3% have one here.
TRPC6 inh – mouse TRPC6 channel inhibitors, primary screen, cell-based, HEK293, membrane potential dye. Short transient receptor potential channel 6 (Mus musculus), Q61143. ACh-evoked depolarization; active compounds read low. B-score at 10 µM. 310,000 compounds, 1.1% hits;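 active means B-score under library mean minus 3 SD, initial fluorescence not abnormally high, positive integrated signal ratio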;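 further: B-score derived from integrated fluorescence ratio over the kinetic read; more negative B-score means stronger inhibition of depolarization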
TRPC4 agonist – activators of mouse TRPC4 channel, primary screen, Fluo4 calcium, HEK293 TRPC4beta/mu-opioid cells; 310,000 compounds, 0.49% hits; B-score at 10 µM; Short transient receptor potential channel 4 (Mus musculus), Q9QUQ5; Fluo4 calcium fluorescence; active compounds read high;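 active means B-score above 5 SD of library B-scores, and initial fluorescence ratio not above library mean plus 5 SD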;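 further: positive B-score marks a calcium rise read as TRPC4 activation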
Target sequence (Q9QUQ5 whole entry, looked up): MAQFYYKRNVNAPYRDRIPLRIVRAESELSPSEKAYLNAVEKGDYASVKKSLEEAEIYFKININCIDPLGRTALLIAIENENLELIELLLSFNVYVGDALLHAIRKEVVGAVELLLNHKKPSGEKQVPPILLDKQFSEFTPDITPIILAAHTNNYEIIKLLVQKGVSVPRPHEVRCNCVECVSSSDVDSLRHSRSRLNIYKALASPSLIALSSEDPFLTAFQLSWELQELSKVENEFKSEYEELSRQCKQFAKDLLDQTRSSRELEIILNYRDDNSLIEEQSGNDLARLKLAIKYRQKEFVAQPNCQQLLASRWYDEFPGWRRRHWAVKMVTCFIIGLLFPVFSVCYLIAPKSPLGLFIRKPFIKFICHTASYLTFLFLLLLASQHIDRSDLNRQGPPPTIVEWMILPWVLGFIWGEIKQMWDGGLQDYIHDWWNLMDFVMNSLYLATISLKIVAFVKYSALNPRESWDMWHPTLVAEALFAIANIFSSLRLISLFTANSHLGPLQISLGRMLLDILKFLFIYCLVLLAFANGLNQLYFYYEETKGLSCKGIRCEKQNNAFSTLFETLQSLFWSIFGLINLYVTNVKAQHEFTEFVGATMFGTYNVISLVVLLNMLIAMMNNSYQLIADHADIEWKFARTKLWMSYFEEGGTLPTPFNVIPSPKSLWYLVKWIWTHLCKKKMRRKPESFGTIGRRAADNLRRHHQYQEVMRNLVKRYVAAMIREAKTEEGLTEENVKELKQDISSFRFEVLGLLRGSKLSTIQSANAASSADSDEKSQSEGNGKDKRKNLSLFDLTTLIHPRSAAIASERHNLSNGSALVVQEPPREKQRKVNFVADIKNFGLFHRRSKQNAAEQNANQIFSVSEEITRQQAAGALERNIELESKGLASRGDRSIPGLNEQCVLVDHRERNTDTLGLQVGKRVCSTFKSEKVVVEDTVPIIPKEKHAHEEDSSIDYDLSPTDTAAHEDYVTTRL
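Assay system: HEK293 cells stably co-expressing mouse TRPC4beta and mu-opioid receptor / Timing: Fluo4 dye loading 45 min at room temperature, 110 s recording / Signal: Fluo4 calcium-sensitive dye fluorescence, kinetic, 1 Hz baseline / Read-out: integrated baseline-normalised fluorescence ratio, converted to per-well B score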
TRPC6 activator – mouse TRPC6 channel activators, primary screen, cell-based, HEK293, membrane potential dye; Short transient receptor potential channel 6 (Mus musculus), Q61143; HEK293-TRPC6 membrane potential dye fluorescence; active compounds read high; B-score at 10 µM; 310,000 compounds, 0.13% hits; AID 2550, 2010;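 active means B-score of the integrated fluorescence ratio above library mean plus 3 SD, and starting fluorescence ratio within library mean plus 5 SD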;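 further: higher score means more depolarization so channel activation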
TRPC4 block – inhibitors of mouse TRPC4 channel, primary screen, Fluo4 calcium, HEK293 TRPC4beta/mu-opioid cells. Short transient receptor potential channel 4 (Mus musculus), Q9QUQ5. DAMGO-evoked Fluo4 calcium flux; active compounds read low. B-score at 10 µM. 300,000 compounds, 0.39% hits. AID 2247, 2010;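 active means B-score over 3 SD under the library average, no early fluorescence shift, positive overall ratio signal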
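System: stable TRPC4beta/mu-opioid receptor HEK293 cells; Dosing: single-point compound dosing; Measured by: Fluo4 Ca2+ flux fluorescence; Read-out basis: per-well B score of integrated baseline-normalized Fluo4 ratio.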
TRPC4 PAM – positive allosteric modulators of TRPC4, primary screen, cell-based, mouse TRPC4beta, HEK293 mu-opioid, Fluo-4 calcium | B-score at 10 µM | DAMGO EC20, Fluo-4 Ca2+ flux; active compounds read high | AID 2227, 2009 | 310,000 compounds, 0.42% hits;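 active means B-score of calcium response area above 5 SD of library B-scores, with initial fluorescence ratio within 5 SD of library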;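 further: B-score of integrated fluorescence ratio over time as area under calcium response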
Starred values were filed as active, the others as inactive; i = inactive.

SMILES | TRPC6 inh | TRPC4 agonist | TRPC6 activator | TRPC4 block | TRPC4 PAM
CN(C)S(=O)(=O)N1CCN(c2ccccc2Cl)CC1 | i | i | i | i | i
CCOC(=O)c1ccc(NC(=O)c2c(N)n(Cc3ccccc3)c(=O)[nH]c2=O)cc1 | i | i | i | i | i
O=C(CCSc1nc(-c2ccco2)cc(C(F)(F)F)n1)N1CCN(c2ccccn2)CC1 | -6.34* | i | i | i | i
O=C(NCCn1cccn1)c1ccc(OC2CCN(CCc3ccccc3)CC2)cc1 | i | 66* | i | i | i
O=C(c1cccc(S(=O)(=O)N2CCN(c3ccccc3)CC2)c1)N1CCCCCCC1 | i | i | i | i | i
O=C(N/N=C/c1ccco1)C1COc2ccccc2O1 (stereo not drawn) | i | 111* | i | i | i
CCN1CCN(c2c(Cl)cccc2NC(=O)c2ccco2)CC1 | i | 65* | i | i | i
Cc1cc(C)cc(N(CC(=O)Nc2ccc(C(F)(F)F)cc2)S(=O)(=O)c2c(C)[nH]c(=O)[nH]c2=O)c1 | i | i | i | i | i
Nc1cc(=O)nc(SCC(=O)N2CCN(c3ccccc3)CC2)n1-c1ccc(F)cc1 | i | i | i | -6* | i
CN(C(=O)c1ccc(OC2CCN(CCc3ccccc3)CC2)cc1)C1CCCCC1 | i | i | i | -6* | i
COc1ccccc1CC(=O)N1CCN(S(=O)(=O)c2ccccc2)CC1 | i | i | i | i | 20*
Cc1ccc(OCC(=O)NNC(=S)NC(=O)c2cccs2)c(C)c1 | i | 66* | i | i | i
c1ccc(CN2CCC(Nc3nc(-c4ccccc4)nc4ccccc34)CC2)cc1 | -6.58* | i | i | i | i
O/N=C/c1cccc[n+]1CCCCCC[n+]1ccccc1/C=N/O | i | i | i | i | i
O=C(COc1coc(CN2CCN(Cc3ccccc3)CC2)cc1=O)Nc1ccccc1 | i | i | i | i | i
COc1ccc(S(=O)(=O)NC2CCCC2)c(Cl)c1Cl | i | i | i | i | 11*
CCN(CC)CCNCC1C(=O)O[C@@H]2C[C@@]3(C)CCC[C@H](C)C3=C[C@H]12 (stereo partly drawn) | i | i | i | i | 11*
O=C(NCc1ccccc1)C1CCCN(S(=O)(=O)c2cccc3nonc23)C1 (stereo not drawn) | i | i | i | i | i
CC1(c2ccc(OC(F)F)cc2)NC(=O)N(CC(=O)Nc2ccc(OC(F)F)cc2)C1=O (stereo not drawn) | i | 54* | i | i | i
CC(C)c1ccccc1NC(=O)CNCCc1ccc(C(F)(F)F)cc1 | i | i | i | i | i
CNC(=S)N(CCc1c(C)[nH]c2ccc(Cl)cc12)Cc1cccnc1 | i | i | i | i | i
CC(C)c1cccc(OCCCCN(C)C)c1 | i | i | i | i | 17*
CCn1c(=O)cc(C(F)(F)F)[nH]c1=S | i | i | i | i | i
Cc1cc(NC(=O)CSCC(=O)Nc2ccc(Cl)c(C(F)(F)F)c2)no1 | i | i | i | -5* | i
CC1CCCN(CCCN2C(=O)C3C(C(=O)Nc4ccc(Cl)cc4)C4C=CC3(O4)C2C(=O)NC2CCCCC2)C1 (stereo not drawn) | i | i | i | -6* | i
SMILES | TRPC6 inh | TRPC4 agonist | TRPC6 activator | TRPC4 block | TRPC4 PAM
N#Cc1ccccc1S(=O)(=O)N1CCN(S(=O)(=O)c2ccc(Br)c(C(=O)O)c2)CC1 | i | i | i | i | i
CC(C)Cn1cnc2c(c(-c3ccccc3)c(-c3ccccc3)n2Cc2ccco2)c1=N | -4.99* | i | i | i | i
O=C(OCC(=O)N1CCCC1=O)c1ccc(Cl)cc1[N+](=O)[O-] | i | i | i | i | i
Oc1ccccc1-c1cc(C(F)(F)C(F)F)[nH]n1 | i | i | i | i | i
CC(C)c1c(O)nc(SCC(=O)N2CCCCC2)[nH]c1=O | i | i | i | i | 10*
CCOC(=O)C1=C(C)C/C(=N\NC(=O)c2ccccc2O)CC1 | i | i | i | i | i
O=C(CN1CC[n+]2c(-c3ccccc3)csc21)c1ccc(Br)cc1 | i | i | i | i | i
CC(C)Cc1cc(C(=O)Nc2cc(C(F)(F)F)ccc2Cl)no1 | i | i | i | i | 10*
Cc1ccc(NS(=O)(=O)c2ccc(N3CCN(c4ccc(O)cc4)CC3)c([N+](=O)[O-])c2)c(C)c1 | i | i | i | i | 26*
COc1ccc(C(=O)NNC(=S)NC(=O)c2ccc(F)cc2)cc1Br | i | 49* | i | i | i
CCN1/C(=C/c2ccc3cccc(C)c3[n+]2CC)Sc2ccccc21 | i | 335* | i | -6* | 15*
Cc1ccc(-n2nc(-c3ccc(OC(F)(F)F)cc3)cc2N)cc1C | i | i | i | i | i
OCc1nc2ccccc2n1CCOc1ccccc1 | i | i | i | -6* | i
Cc1cccc(OCCOCCN2CCNCC2)c1C | i | 133* | i | i | i
CCCN(CCC)CCSc1nc(O)c(C(C)C)c(=O)[nH]1 | i | i | i | i | 12*
O=C1CSc2ccc(C(=O)Nc3cccc(S(=O)(=O)Nc4ccc(Br)cc4)c3)cc2N1 | i | i | i | i | i
Cc1ccccc1C(=O)NNC(=S)NC(=O)c1ccccc1 | i | 205* | i | i | i
CNC(=O)C(=O)Nc1cc2c3c(c1)CCN3C(=O)CC2 | i | i | i | i | i
COc1ccc(CCC(=O)Nc2ccc(Cl)c(S(=O)(=O)N3CCCC3)c2)cc1 | i | i | i | i | i
CCCCC(CC)c1nnc(NC(=O)c2cccs2)s1 (stereo not drawn) | i | i | i | -9* | i
O=C(N/N=C/c1cn(-c2cccs2)nc1-c1ccccc1)c1ccccc1Br | i | i | i | i | 14*
CSC1=N/C(=C\c2ccc(Cl)cc2)C(=O)N1N(C)C | i | i | i | i | i
O=C(Nc1ccc(Cl)c([N+](=O)[O-])c1)C(Sc1ccccc1)c1ccccc1 (stereo not drawn) | i | i | i | i | i
COc1ccc(CNC(=O)C(C)NCc2ccc(S(N)(=O)=O)cc2)cc1 (stereo not drawn) | i | i | i | -8* | i
COC(=O)[C@@]12CCCCN1[C@H](c1ccc(-c3ccccc3)cc1)[C@@H]1C(=O)N(C)C(=O)[C@@H]12 | i | i | i | i | 18*
COc1ccc(NC(=O)CCc2nnc3ccc(N4CCN(c5cccc(OC)c5)CC4)nn23)cc1 | i | i | i | i | i
Cc1ccc(S(=O)(=O)c2cnc(-c3ccccc3)nc2N2CCN(C)CC2)cc1 | i | i | i | -6* | i
